From ChEMBL document CHEMBL1155588, “Use of COMPARE analysis to discover functional analogues of bleomycin” (J Nat Prod, 2000) come the findings set out here.

A short description of assay [1]: Induction of pSP64 plasmid DNA relaxation by agarose gel electrophoresis in presence of Cu2+. The gist of the method: (§1)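 Cell-free cleavage of supercoiled, covalently closed circular pSP64 plasmid DNA, with or without Cu2+. Reactions ran 1 h at 37 °C and were stopped with bromophenol blue in 30% glycerol. Products were resolved on 1% agarose containing 0.7 µg/mL ethidium bromide in Tris-borate-EDTA at 130 V for 3 h and viewed under UV. Forms I, II (nicked) and III (linear) were scored.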

The nature of assay [2]: Induction of supercoiled pSP64 plasmid DNA cleavage assessed as increase in nicked form 2 at 0.25 uM by agarose gel electrophoresis in presence of Cu2+. An outline of the steps:
as §1

A short description of assay [3]: Induction of supercoiled pSP64 plasmid DNA cleavage assessed as increase in nicked form 2 at 1 uM by agarose gel electrophoresis. An outline of the steps: as §1
Assay [4] in a line: Induction of supercoiled pSP64 plasmid DNA cleavage assessed as increase in linear duplex form 3 by agarose gel electrophoresis. An outline of the steps: as §1
Assay [5] can be described thus: Induction of supercoiled pSP64 plasmid DNA cleavage assessed as increase in linear duplex form 3 at 10 uM by agarose gel electrophoresis. An outline of the steps:
as §1

The nature of assay [6]: Induction of supercoiled pSP64 plasmid DNA cleavage assessed as increase in nicked form 2 at 500 nM by agarose gel electrophoresis in presence of Cu2+. An outline of the steps: as §1
A short description of assay [7]: Induction of supercoiled pSP64 plasmid DNA cleavage assessed as increase in nicked form 2 at 2.5 uM by agarose gel electrophoresis in presence of Cu2+. An outline of the steps: as §1
Assay [8] in a line: Induction of supercoiled pSP64 plasmid DNA cleavage assessed as increase in nicked form 2 at 10 uM by agarose gel electrophoresis. An outline of the steps: as §1

Calls of active or inactive are those of the source. No cut-off for these calls is given here.

For `COc1cc([C@@H]2OC[C@@H]3[C@H]2CO[C@H]3c2cc(OC)c(O)c(OC)c2)cc(OC)c1O`, the Activity entry is “Dose-dependent effect” in assay [1] and greater than 50% in assay [3]. Also, the result in assay [2] was Active. Besides, the outcome in assay [4] was inactive.

Take `Oc1cc(O)c2c(c1)O[C@H](c1ccc(O)c(O)c1)[C@@H](O)C2`: the Activity result in assay [1] is “Dose-dependent effect”; in assay [6], greater than 50%. Moreover, the outcome in assay [5] was Active.

As to `Oc1cc(O)c2c(c1)O[C@@H](c1ccc(O)c(O)c1)[C@@H](O)C2`, the figures for the Activity result in assay [1] and in assay [6] were “Dose-dependent effect” and greater than 50%, respectively. The result in assay [5] was Active.

`COc1cc(C=O)cc(OC)c1O`: the Activity entry in assay [1] was “Dose-dependent effect”; in assay [8], greater than 50%. Further, in assay [7], the result was Active. Further, in assay [4], the outcome was inactive.
